# Measurements reported in article PMC11047177 (ESMO Open, 2024).
# Entries after “also recorded” stand apart in the source; their conditions may differ.
# Assay: Phase I study NCT03854227: DLTs and adverse events
# Type: in vivo, human
# Procedure, shortened: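 Open-label, multicentre first-in-human trial in adults (ECOG 0–1) with advanced or metastatic tumours. Oral test compound, q.d. or b.i.d., on an empty stomach in continuous 28-day cycles. Part 1 started at 0.5 mg q.d., with escalation guided by a two-parameter Bayesian logistic regression model on cycle 1 DLTs. Part 2 ran at 6 mg q.d. AEs were graded by CTCAE 5.0 and summarised descriptively by dose level.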
smiles,measurement,setting,value
Cc1ncnc2c1ccn2[C@@H]1C[C@H](Oc2cc(C(F)F)c(F)c3c2CNCC3)[C@@H](O)[C@H]1O [PF-06939999],Grade ≥3 TRAE thrombocytopenia/platelet count decreased,"overall (part 1 + part 2), N=54",22%
same,"TRAE dysgeusia, any grade","part 1 + part 2, N=54",22%
same,"TRAE fatigue, any grade","part 1 + part 2, N=54",28%
same,"TRAE nausea, any grade","part 1 + part 2, N=54",32%
same,"TRAE thrombocytopenia, any grade","part 1 + part 2, N=54",41%
same,DLT,"part 1, 0.5 mg b.i.d., N=1",0 n (%)
same,Grade ≥3 TRAE Anemia,"part 1, 0.5 mg b.i.d., N=1",0 n (%)
same,Grade ≥3 TRAE Fatigue,"part 1, 0.5 mg b.i.d., N=1",0 n (%)
same,Grade ≥3 TRAE Lymphocyte count decreased,"part 1, 0.5 mg b.i.d., N=1",0 n (%)
same,Grade ≥3 TRAE Muscular weakness,"part 1, 0.5 mg b.i.d., N=1",0 n (%)
same,Grade ≥3 TRAE Neutropenia,"part 1, 0.5 mg b.i.d., N=1",0 n (%)
same,Grade ≥3 TRAE Thrombocytopenia,"part 1, 0.5 mg b.i.d., N=1",0 n (%)
same,DLT,"part 1, 0.5 mg q.d., N=1",0 n (%)
same,Grade ≥3 TRAE Anemia,"part 1, 0.5 mg q.d., N=1",0 n (%)
same,Grade ≥3 TRAE Fatigue,"part 1, 0.5 mg q.d., N=1",0 n (%)
same,Grade ≥3 TRAE Lymphocyte count decreased,"part 1, 0.5 mg q.d., N=1",0 n (%)
same,Grade ≥3 TRAE Muscular weakness,"part 1, 0.5 mg q.d., N=1",0 n (%)
same,Grade ≥3 TRAE Neutropenia,"part 1, 0.5 mg q.d., N=1",0 n (%)
same,Grade ≥3 TRAE Thrombocytopenia,"part 1, 0.5 mg q.d., N=1",0 n (%)
same,DLT,"part 1, 1 mg b.i.d., N=2",0 n (%)
same,Grade ≥3 TRAE Anemia,"part 1, 1 mg b.i.d., N=2",1 (50) n (%)
same,Grade ≥3 TRAE Fatigue,"part 1, 1 mg b.i.d., N=2",0 n (%)
same,Grade ≥3 TRAE Lymphocyte count decreased,"part 1, 1 mg b.i.d., N=2",0 n (%)
same,Grade ≥3 TRAE Muscular weakness,"part 1, 1 mg b.i.d., N=2",0 n (%)
same,Grade ≥3 TRAE Neutropenia,"part 1, 1 mg b.i.d., N=2",0 n (%)
same,Grade ≥3 TRAE Thrombocytopenia,"part 1, 1 mg b.i.d., N=2",0 n (%)
same,DLT,"part 1, 2 mg b.i.d., N=2",0 n (%)
same,Grade ≥3 TRAE Anemia,"part 1, 2 mg b.i.d., N=3",0 n (%)
same,Grade ≥3 TRAE Fatigue,"part 1, 2 mg b.i.d., N=3",0 n (%)
same,Grade ≥3 TRAE Lymphocyte count decreased,"part 1, 2 mg b.i.d., N=3",0 n (%)
same,Grade ≥3 TRAE Muscular weakness,"part 1, 2 mg b.i.d., N=3",0 n (%)
same,Grade ≥3 TRAE Neutropenia,"part 1, 2 mg b.i.d., N=3",0 n (%)
same,Grade ≥3 TRAE Thrombocytopenia,"part 1, 2 mg b.i.d., N=3",1 (33) n (%)
same,DLT,"part 1, 4 mg b.i.d., N=3",0 n (%)
same,Grade ≥3 TRAE Anemia,"part 1, 4 mg b.i.d., N=3",1 (33) n (%)
same,Grade ≥3 TRAE Fatigue,"part 1, 4 mg b.i.d., N=3",1 (33) n (%)
same,Grade ≥3 TRAE Lymphocyte count decreased,"part 1, 4 mg b.i.d., N=3",0 n (%)
same,Grade ≥3 TRAE Muscular weakness,"part 1, 4 mg b.i.d., N=3",0 n (%)
same,Grade ≥3 TRAE Neutropenia,"part 1, 4 mg b.i.d., N=3",0 n (%)
same,Grade ≥3 TRAE Thrombocytopenia,"part 1, 4 mg b.i.d., N=3",1 (33) n (%)
same,DLT,"part 1, 4 mg q.d., N=4",0 n (%)
same,Grade ≥3 TRAE Anemia,"part 1, 4 mg q.d., N=5",2 (40) n (%)
same,Grade ≥3 TRAE Fatigue,"part 1, 4 mg q.d., N=5",0 n (%)
same,Grade ≥3 TRAE Lymphocyte count decreased,"part 1, 4 mg q.d., N=5",0 n (%)
same,Grade ≥3 TRAE Muscular weakness,"part 1, 4 mg q.d., N=5",1 (20) n (%)
same,Grade ≥3 TRAE Neutropenia,"part 1, 4 mg q.d., N=5",0 n (%)
same,Grade ≥3 TRAE Thrombocytopenia,"part 1, 4 mg q.d., N=5",0 n (%)
same,"DLT thrombocytopenia, number of patients","part 1, 6 mg b.i.d.",2 n
same,DLT,"part 1, 6 mg b.i.d., N=2",2 (100) n (%)
same,Grade ≥3 TRAE Anemia,"part 1, 6 mg b.i.d., N=4",1 (25) n (%)
same,Grade ≥3 TRAE Fatigue,"part 1, 6 mg b.i.d., N=4",0 n (%)
same,Grade ≥3 TRAE Lymphocyte count decreased,"part 1, 6 mg b.i.d., N=4",0 n (%)
same,Grade ≥3 TRAE Muscular weakness,"part 1, 6 mg b.i.d., N=4",0 n (%)
same,Grade ≥3 TRAE Neutropenia,"part 1, 6 mg b.i.d., N=4",0 n (%)
same,Grade ≥3 TRAE Thrombocytopenia,"part 1, 6 mg b.i.d., N=4",2 (50) n (%)
same,"DLT (grade 3) neutropenia, number of patients","part 1, 6 mg q.d.",1 n
same,DLT,"part 1, 6 mg q.d., N=6",1 (17) n (%)
same,Grade ≥3 TRAE Anemia,"part 1, 6 mg q.d., N=6",2 (33) n (%)
same,Grade ≥3 TRAE Fatigue,"part 1, 6 mg q.d., N=6",1 (17) n (%)
same,Grade ≥3 TRAE Lymphocyte count decreased,"part 1, 6 mg q.d., N=6",0 n (%)
same,Grade ≥3 TRAE Muscular weakness,"part 1, 6 mg q.d., N=6",0 n (%)
same,Grade ≥3 TRAE Neutropenia,"part 1, 6 mg q.d., N=6",1 (17) n (%)
same,Grade ≥3 TRAE Thrombocytopenia,"part 1, 6 mg q.d., N=6",0 n (%)
same,"DLT (grade 3) anemia, number of patients","part 1, 8 mg q.d.",1 n
same,DLT,"part 1, 8 mg q.d., N=3",1 (33) n (%)
same,Grade ≥3 TRAE Anemia,"part 1, 8 mg q.d., N=3",1 (33) n (%)
same,Grade ≥3 TRAE Fatigue,"part 1, 8 mg q.d., N=3",0 n (%)
same,Grade ≥3 TRAE Lymphocyte count decreased,"part 1, 8 mg q.d., N=3",1 (33) n (%)
same,Grade ≥3 TRAE Muscular weakness,"part 1, 8 mg q.d., N=3",0 n (%)
same,Grade ≥3 TRAE Neutropenia,"part 1, 8 mg q.d., N=3",0 n (%)
same,Grade ≥3 TRAE Thrombocytopenia,"part 1, 8 mg q.d., N=3",2 (67) n (%)
same,Patients reporting DLTs,"part 1, 4 of 24 DLT-assessable patients",17%
same,"DLT grade 3 thrombocytopenia, number of patients","part 1, 6-mg b.i.d. cohort",1 n
same,"DLT grade 4 thrombocytopenia, number of patients","part 1, 6-mg b.i.d. cohort",1 n
same,DLT,"part 1, Total, N=24",4 (17) n (%)
same,Grade ≥3 TRAE Fatigue,"part 1, Total, N=28",2 (7) n (%)
same,Grade ≥3 TRAE Lymphocyte count decreased,"part 1, Total, N=28",1 (4) n (%)
same,Grade ≥3 TRAE Muscular weakness,"part 1, Total, N=28",1 (4) n (%)
same,Grade ≥3 TRAE Neutropenia,"part 1, Total, N=28",1 (4) n (%)
same,Grade ≥3 TRAE Thrombocytopenia,"part 1, Total, N=28",6 (21) n (%)
same,Maximum tolerated dose (MTD),"part 1 dose escalation, 0.5 mg q.d. to 6 mg b.i.d.",No MTD was determined; also recorded: MTD was not identified
same,"Dose reduction due to thrombocytopenia, patients","part 2, 6 mg q.d., 4 patients",15%
same,"Dose reduction due to anemia, patients","part 2, 6 mg q.d., 5 patients",19%
same,Patients with ≥1 dose reduction due to AEs,"part 2, 6 mg q.d., eight patients",31%
